{"source": "paper PMC2854012", "about": "(Cancer chemotherapy and pharmacology, 2009)", "key": {"protein kinase C": {"molecular_target": "protein kinase C", "settings": "cited from earlier work"}, "[1]": {"tested_on": "patients with advanced malignancies", "assay": "Phase I safety and toxicity, DLT and MTD of UCN-01 with prednisone", "format": "in vivo, human", "outline": "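Open-label single-arm escalation with 3-6 patients per level. Test compound by continuous IV infusion, 72 h (days 3-5) in cycle 1, then 36 h from day 3; levels 17, 24, 34 mg/m2/24 h. Oral glucocorticoid 60 mg/m2/day, days 1-5; 28-day cycles. Graded by NCI CTC v2.0. DLT: grade 3-4 non-hematologic (separate hyperglycemia rules), grade 4 granulocytopenia or thrombocytopenia. MTD: ≤1 of 6 with DLT.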"}, "[2]": {"tested_on": "patients with refractory neoplasms", "settings": "cited from earlier work"}, "[3]": {"assay": "Plasma pharmacokinetics of UCN-01 in patients", "format": "in vivo, human", "outline": "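Heparinized blood drawn in cycle 1 before dosing, 12, 24, 48 and 72 h after infusion start, and 12, 24 and 48 h after infusion end. Cycle 2 sampled pre-dose, at 36 h and 24 h post-end. Plasma spun 1200 x g, 5 min, 4°C, stored -80°C; assayed by HPLC-UV. Noncompartmental analysis: Cmax by inspection; λz from ≥3 terminal points; t1/2 = 0.693/λz; linear-trapezoidal AUC extrapolated by Ct/λz; CL = dose/AUC.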"}, "[4]": {"tested_on": "patients with advanced malignancies", "assay": "Tumor response by RECIST in the phase I trial of UCN-01 with prednisone", "format": "in vivo, human", "settings": "15 patients", "outline": "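Tumor response assessed radiographically every two cycles by RECIST. Patients received continuous IV test compound (72 h in cycle 1, 36 h thereafter) plus oral glucocorticoid 60 mg/m2/day on days 1-5, in 28-day cycles.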"}, "[5]": {"tested_on": "insulin-stimulated glucose transport", "settings": "cited from earlier work"}, "[6]": {"settings": "15 patients, 55 courses, with prednisone"}, "[7]": {"settings": "drug-related adverse events, 15 patients, all dose levels"}}, "note": "“Also recorded” adds a separate entry of the source."}
{"smiles": "CN[C@@H]1C[C@H]2O[C@@](C)([C@@H]1OC)n1c3ccccc3c3c4c(c5c6ccccc6n2c5c31)C(=O)N[C@@H]4O", "note": "[UCN-01, 7-hydroxy staurosporine]", "values": [{"measurement": "IC50", "setting": "protein kinase C", "result": "4 to 30", "unit": "nM"}, {"measurement": "cumulative toxicities", "setting": "[1]; [6]", "result": "no cumulative toxicities"}, {"measurement": "grade 4 adverse events", "setting": "[1]; [6]", "result": "no grade 4 adverse events"}, {"measurement": "patients developing some grade of hyperglycemia", "setting": "[1]; 15 patients, with prednisone", "result": "All patients"}, {"measurement": "MTD and recommended phase II dose, cycle 2 and beyond", "setting": "[1]; CIV over 36 h, with prednisone 60 mg/m^2/day for 5 days every cycle", "result": 36, "unit": "mg/m^2/cycle"}, {"measurement": "reduction in the maximum dose of UCN-01 that could be safely administered", "setting": "[1]; combination with prednisone versus single agent on the same schedule", "result": 44, "unit": "%"}, {"measurement": "DLTs", "setting": "[1]; dose level 2 (72 mg/m^2 total dose over 72 h for cycle 1 followed by 36 mg/m^2/cycle), six patients", "result": "without any DLTs"}, {"measurement": "grade 3 hyperglycemia, patients", "setting": "[1]; dose level 3 (102 mg/m^2 total dose over 72 h for cycle 1 followed by 51 mg/m^2/cycle)", "result": "three"}, {"measurement": "DLT: grade 3 hypophosphatemia during cycle 1, patients", "setting": "[1]; dose level 3 (102 mg/m^2 total dose over 72 h for cycle 1 followed by 51 mg/m^2/cycle), six patients", "result": "Two of the six patients"}, {"measurement": "Anemia grade 2, No. of patients", "setting": "[1]; [7]", "result": "2 (1)"}, {"measurement": "Headache grade 2, No. of patients", "setting": "[1]; [7]", "result": "2 (1)"}, {"measurement": "Hyperglycemia grade 2, No. of patients", "setting": "[1]; [7]", "result": "2 (9)"}, {"measurement": "Hypoalbuminemia grade 2, No. of patients", "setting": "[1]; [7]", "result": "2 (2)"}, {"measurement": "Hyponatremia grade 3, No. of patients", "setting": "[1]; [7]", "result": "3 (1)"}, {"measurement": "Hypophosphatemia grade 2, No. of patients", "setting": "[1]; [7]", "result": "2 (6)"}, {"measurement": "Hypophosphatemia grade 3, No. of patients", "setting": "[1]; [7]", "result": "3 (4)"}, {"measurement": "Leucopenia grade 2, No. of patients", "setting": "[1]; [7]", "result": "2 (1)"}, {"measurement": "Leucopenia grade 3, No. of patients", "setting": "[1]; [7]", "result": "3 (1)"}, {"measurement": "Neutropenia grade 2, No. of patients", "setting": "[1]; [7]", "result": "2 (1)"}, {"measurement": "Rash/desquamation grade 2, No. of patients", "setting": "[1]; [7]", "result": "2 (1)"}, {"measurement": "Visual (photophobia) grade 2, No. of patients", "setting": "[1]; [7]", "result": "2 (1)"}, {"measurement": "MTD and recommended phase II dose, cycle 1", "setting": "[1]; total dose CIV over 72 h, with prednisone 60 mg/m^2/day for 5 days every cycle", "result": 72, "unit": "mg/m^2"}, {"measurement": "GI toxicity", "setting": "[1]; with prednisone", "result": "did not observe any significant GI toxicity"}, {"measurement": "pulmonary toxicity", "setting": "[1]; with prednisone", "result": "did not observe any pulmonary toxicity"}, {"measurement": "toxicity at the dose level above the single-agent MTD", "setting": "[2]; 159 mg/m^2 over 72 h", "result": "grade 4 hyperglycemia and vomiting"}, {"measurement": "MTD, single agent, cycle 1", "setting": "[2]; over 72h, same schedule", "result": 127.5, "unit": "mg/m^2"}, {"measurement": "duration of prolonged disease stabilization", "setting": "[2]; patient with alk-positive anaplastic large-cell lymphoma", "result": "> 2.5", "unit": "years"}, {"measurement": "partial response", "setting": "[2]; patient with melanoma", "result": "One partial response"}, {"measurement": "\"free\" UCN-01 levels at the end of infusion", "setting": "[2]; supernatant of ultracentrifuged plasma, 24 mg/m^2/day for 3 days", "result": "200 to 600", "unit": "nmol/L"}, {"measurement": "MTD, single agent, subsequent cycles", "setting": "[2]; total dose administered over 36 h", "result": 63, "unit": "mg/m^2"}, {"measurement": "Clearance Mean", "setting": "[3]; cycle 1, 72-h IV infusion, UCN-01 17 mg/m^2/24 h, with prednisone", "result": 5.4, "unit": "mL/h/m^2"}, {"measurement": "Clearance Mean", "setting": "[3]; cycle 1, 72-h IV infusion, UCN-01 24 mg/m^2/24 h, with prednisone", "result": 3.1, "unit": "mL/h/m^2"}, {"measurement": "Clearance Mean", "setting": "[3]; cycle 1, 72-h IV infusion, UCN-01 34 mg/m^2/24 h, with prednisone", "result": 4.2, "unit": "mL/h/m^2"}, {"measurement": "half-life", "setting": "[3]; human, plasma, intravenous, half-life, at the MTD, with prednisone", "result": "~18.8", "unit": "days"}, {"measurement": "Cmax", "setting": "[3]; human, plasma, intravenous, mean Cmax, at the MTD, with prednisone", "result": "~12000", "unit": "ng/mL"}, {"measurement": "AUC(0-inf)", "setting": "[3]; human, plasma, iv, AUCinf Mean, cycle 1, 72-h IV infusion, UCN-01 17 mg/m^2/24 h, with prednisone", "result": 3130, "unit": "µg·h/mL"}, {"measurement": "Cmax", "setting": "[3]; human, plasma, iv, Cmax Mean, cycle 1, 72-h IV infusion, UCN-01 17 mg/m^2/24 h, with prednisone", "result": 10000, "unit": "ng/mL"}, {"measurement": "clearance", "setting": "[3]; range over all dose levels (17, 24 and 34 mg/m^2/24 h x 72 h)", "result": "2.13−5.47 mL/h/m^2"}, {"measurement": "patients with stable disease for longer than two cycles", "setting": "[4]", "result": "five"}, {"measurement": "response as defined by RECIST criteria", "setting": "[4]", "result": "No objective responses; also recorded: None of the 15 patients had a response"}]}
{"smiles": "CN[C@@H]1C[C@H]2O[C@@](C)([C@@H]1OC)n1c3ccccc3c3c4c(c5c6ccccc6n2c5c31)C(=O)NC4", "note": "[Staurosporine]", "values": [{"measurement": "effect on insulin-stimulated glucose transport", "setting": "[5]", "result": "inhibit insulin-stimulated glucose transport"}]}
